The target of data set [1] is T1, Protein deacetylase HDAC6 (Homo sapiens, UniProt Q9UBN7).
T1 sequence (Q9UBN7 whole entry): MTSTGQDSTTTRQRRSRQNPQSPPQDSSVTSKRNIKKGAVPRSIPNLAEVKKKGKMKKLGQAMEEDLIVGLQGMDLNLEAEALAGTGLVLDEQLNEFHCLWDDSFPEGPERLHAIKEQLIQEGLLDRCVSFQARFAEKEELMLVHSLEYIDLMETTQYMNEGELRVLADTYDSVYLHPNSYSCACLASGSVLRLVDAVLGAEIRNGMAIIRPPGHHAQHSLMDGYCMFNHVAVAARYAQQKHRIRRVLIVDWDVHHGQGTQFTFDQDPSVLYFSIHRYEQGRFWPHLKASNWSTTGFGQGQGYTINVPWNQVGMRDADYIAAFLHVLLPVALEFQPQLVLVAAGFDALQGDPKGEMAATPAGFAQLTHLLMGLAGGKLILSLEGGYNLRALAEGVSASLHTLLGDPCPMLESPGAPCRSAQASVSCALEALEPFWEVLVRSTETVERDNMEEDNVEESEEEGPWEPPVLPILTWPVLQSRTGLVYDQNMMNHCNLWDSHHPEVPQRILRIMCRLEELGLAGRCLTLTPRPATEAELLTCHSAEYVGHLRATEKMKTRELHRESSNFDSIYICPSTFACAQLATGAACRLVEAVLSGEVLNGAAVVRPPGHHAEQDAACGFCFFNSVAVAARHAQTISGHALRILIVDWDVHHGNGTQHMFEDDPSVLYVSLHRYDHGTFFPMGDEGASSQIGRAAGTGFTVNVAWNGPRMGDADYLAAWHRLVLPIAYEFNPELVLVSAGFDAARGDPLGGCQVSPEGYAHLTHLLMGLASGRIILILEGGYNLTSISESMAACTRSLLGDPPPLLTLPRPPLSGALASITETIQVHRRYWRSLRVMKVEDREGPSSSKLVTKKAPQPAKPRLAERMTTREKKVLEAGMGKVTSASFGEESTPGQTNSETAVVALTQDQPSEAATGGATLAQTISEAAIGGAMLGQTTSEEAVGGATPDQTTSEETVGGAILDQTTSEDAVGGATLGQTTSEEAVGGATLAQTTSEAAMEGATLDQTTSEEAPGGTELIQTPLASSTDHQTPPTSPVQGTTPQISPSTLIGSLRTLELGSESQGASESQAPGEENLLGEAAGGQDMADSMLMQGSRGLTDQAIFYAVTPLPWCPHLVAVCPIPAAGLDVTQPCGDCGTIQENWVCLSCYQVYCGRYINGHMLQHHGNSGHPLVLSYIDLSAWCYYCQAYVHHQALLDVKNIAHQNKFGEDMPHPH
Nature of the data set: Inhibition of recombinant human HDAC6 using fluorogenic HDAC substrate preincubated for 15 mins followed by substrate addition and measured after 30 mins by fluorescence analysis.

Data set [2] is described as follows: Antioxidant activity assessed as cumene hydroperoxide radical scavenging at 10 uM measured within 180 mins. It is filed as functional. An outline of the steps:
(§1)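 Kinetic peroxide scavenging by GSH at 25 °C in 100 mM phosphate buffer, pH 7.5. Final conditions: EDTA 1 mM, GSH 0.25 mM, NADPH 0.50 mM, glutathione reductase 1.3 unit·mL-1, peroxide 0.20 mM (H2O2, t-BuOOH or Cum-OOH), catalyst 10 μM. Scavenging was followed over time, and maximal scavenging was derived. Mean ± SE, three independent experiments.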

The subject of data set [3] is PC-12. Kind of data set: Neuroprotective activity against 6-OHDA-induced toxicity in rat PC12 cells assessed as increase in cell viability at 10 uM pretreated for 24 hrs followed by 6-OHDA challenge and measured after 12 hrs by MTT assay. It is filed as functional, cell-based. An outline of the steps:
(§2)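 Medium was replaced with fresh medium containing H2O2 (400 μM) or 6-OHDA (200 μM), and incubation continued 12 h. Viability was read by MTT assay. Mean ± SD, three independent experiments.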
In general terms: Tetrazolium dyes change colour on reduction, which living cells bring about.

Data set [4] in a line: Antioxidant activity assessed as H2O2 radical scavenging at 10 uM measured within 180 mins. In kind it is functional. An outline of the steps:
as §1

Data set [5] has as its system PC-12. Kind of data set: Cytotoxicity against rat PC12 cells at 20 uM after 24 hrs by MTT assay. In kind it is cell-based. As to conditions: pc-12, 24 h.
Data set [6] relates to PC-12. Nature of the data set: Neuroprotective activity against 6-OHDA-induced toxicity in rat PC12 cells assessed as increase in cell viability at 5 uM pretreated for 24 hrs followed by 6-OHDA challenge and measured after 12 hrs by MTT assay. In kind it is functional, cell-based. An outline of the steps:
as §2

Data set [7] has as its system PC-12. Nature of the data set: Neuroprotective activity against H2O2-induced toxicity in rat PC12 cells assessed as cell viability at 10 uM pretreated for 24 hrs followed by H2O2 challenge and measured after 12 hrs by MTT assay relative to control. In kind it is functional, cell-based. An outline of the steps:
as §2

Data set [8] in a line: Antioxidant activity assessed as tert-butyl hydroperoxide radical scavenging at 10 uM measured within 180 mins. It is filed as functional. An outline of the steps:
as §1

A short description of data set [9]: Antioxidant activity assessed as cumene hydroperoxide radical scavenging at 10 uM up to 200 mins. It is filed as functional. The method, boiled down:
as §1

A short description of data set [10]: Antioxidant activity assessed as H2O2 radical scavenging at 10 uM up to 200 mins. It is filed as functional. An outline of the steps:
as §1

Data set [11] addresses Histone deacetylase 3 (Homo sapiens, UniProt O15379). Nature of the data set: Inhibition of recombinant human HDAC3 using fluorogenic HDAC substrate after 30 mins by fluorescence analysis.
The nature of data set [12]: Antioxidant activity assessed as tert-butyl hydroperoxide radical scavenging at 10 uM up to 200 mins. It is filed as functional. An outline of the steps:
as §1

Data set [13] relates to PC-12. Nature of the data set: Antioxidant activity against H2O2-induced oxidative stress in rat PC12 cells assessed as decrease in ROS accumulation at 5 uM preincubated for 24 hrs followed by H2O2 challenge and measured after 12 hrs by DCFH-DA dye-based fluorescence analysis. It is filed as functional, cell-based. The method, boiled down: (§3)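 Intracellular ROS was detected by DCFH-DA staining, which esterases deacetylate and ROS oxidise to fluorescent dichlorofluorescein. Fluorescence was quantified on a microplate reader.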

In data set [14] the target is T2, Histone deacetylase 6 (Rattus norvegicus) (UniProt Q99P97).
T2 sequence (whole entry): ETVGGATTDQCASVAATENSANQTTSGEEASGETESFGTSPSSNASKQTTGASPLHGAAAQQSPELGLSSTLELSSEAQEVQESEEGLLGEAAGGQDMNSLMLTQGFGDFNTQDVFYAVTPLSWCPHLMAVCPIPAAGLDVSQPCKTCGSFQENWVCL
Kind of data set: Inhibition of HDAC6 in rat PC12 cells assessed as increase in acetylated alpha-tubulin expression after 24 hrs by Western blot analysis. It is filed as cell-based. The method, boiled down:
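Cellular HDAC6 inhibition: PC12 cells were incubated with compound at 0.01, 0.1, 1 and 10 μM. Acetylated α-tubulin and total α-tubulin were detected by Western blot, and their ratio was assessed.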

The subject of data set [15] is PC-12. Kind of data set: Neuroprotective activity against H2O2-induced toxicity in rat PC12 cells assessed as cell viability at 5 uM pretreated for 24 hrs followed by H2O2 challenge and measured after 12 hrs by MTT assay relative to control. In kind it is functional. As to conditions: read-out: Activity. An outline of the steps:
as §2

Data set [16] concerns PC-12. Nature of the data set: Cytoprotective activity against H2O2-induced damage in rat PC12 cells assessed as decrease in ROS accumulation preincubated for 24 hrs followed by H2O2 challenge measured after 12 hrs by DCFH-DA dye-based fluorescence analysis. In kind it is functional, cell-based. The method, boiled down: as §3
Data set [17] relates to PC-12. Nature of the data set: Antioxidant activity against H2O2-induced oxidative stress in rat PC12 cells assessed as decrease in ROS accumulation preincubated for 24 hrs followed by H2O2 challenge and measured after 12 hrs coincubated with tubastatin A by DCFH-DA dye-based fluorescence analysis. It is filed as functional, cell-based. The method, boiled down:
as §3

The test system of data set [18] is PC-12. Nature of the data set: Cytoprotective activity against H2O2-induced damage in rat PC12 cells assessed as decrease in ROS accumulation preincubated for 24 hrs followed by H2O2 challenge measured after 12 hrs by DCFH-DA dye-based inverted fluorescence microscopic analysis. In kind it is functional, cell-based. An outline of the steps:
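PC12 cells were pretreated with compound (5 or 10 µM), then challenged with H2O2 and stained with DCFH-DA to show ROS. Fluorescence images were taken by inverted fluorescence microscopy.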

pIC50: −log10 of the molar value. Activity calls are given as the source filed them. No cut-off for these calls is given here.

Chain of Histone deacetylase 3 (O15379 whole entry): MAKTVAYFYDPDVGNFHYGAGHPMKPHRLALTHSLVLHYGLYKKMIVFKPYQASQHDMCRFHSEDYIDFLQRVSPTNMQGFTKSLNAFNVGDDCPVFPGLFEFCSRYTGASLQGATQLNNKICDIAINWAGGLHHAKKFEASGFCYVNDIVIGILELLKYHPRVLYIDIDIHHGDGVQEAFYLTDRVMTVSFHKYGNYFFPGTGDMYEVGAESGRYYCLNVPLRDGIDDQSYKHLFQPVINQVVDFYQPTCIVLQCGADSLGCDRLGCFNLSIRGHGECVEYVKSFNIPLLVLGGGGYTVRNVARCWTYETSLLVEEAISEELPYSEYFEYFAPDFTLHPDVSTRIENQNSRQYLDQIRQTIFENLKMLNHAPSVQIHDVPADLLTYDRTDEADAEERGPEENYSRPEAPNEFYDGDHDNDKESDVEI

A word on the pIC50: it is the negative decadic logarithm of the IC50, by convention in mol/L. Consider `O=C(CCCCCn1[se]c2ccccc2c1=O)NO`, for which the pIC50 in data set [1] was 6.74.
For `O=C(NO)c1ccc(-n2[se]c3ccccc3c2=O)cc1`, the pIC50 in data set [1] is 5.71.
Consider `O=C(NO)c1ccc(Cn2[se]c3ccc(O)cc3c2=O)cc1`, for which the result in [2], in data set [3], in [4], in data set [6], in data set [7] and in [8] was Active. The Activity entry in data set [5] is “Non-Toxic”. The pIC50 in data set [1] was 6.73.
Regarding `O=C(CCCCCCn1[se]c2ccccc2c1=O)NO`, the Activity in data set [9] came out at 25%; in data set [10], 41%; in data set [12], 41%. The pIC50 in [11] is 6.79; in data set [1], 7.72.
On to `O=C(CCCOc1ccc(-n2[se]c3ccccc3c2=O)cc1)NO`, for which, in data set [1], the pIC50 was 6.04.
On the same count and under the same terms, as for `O=C(CCCCn1[se]c2ccccc2c1=O)NO`, the figure is 6.45.
As for `O=C(NO)c1ccc(Cn2[se]c3ccc(C(F)(F)F)cc3c2=O)cc1`, the pIC50 in [1] was 6.23.
With `O=C(NO)c1cnc(N2CCC(Cn3[se]c4ccccc4c3=O)CC2)nc1`, the pIC50 in data set [1] is 6.35.
Consider `O=C(/C=C/c1ccc(-n2[se]c3ccccc3c2=O)cc1)NO`, for which the pIC50 in data set [1] was 6.17.
As to `O=C(NO)c1cnc(N2CCC(n3[se]c4ccccc4c3=O)CC2)nc1`, in [1], the pIC50 is 6.01.
On the same count and under the same terms, as for `CC(c1ccc(C(=O)NO)cc1)n1[se]c2ccccc2c1=O` (racemic), the figure is 6.06; as for `O=C(CCc1ccc(-n2[se]c3ccccc3c2=O)cc1)NO`, 5.94; as for `O=C(CCCCCCOc1ccc(-n2[se]c3ccccc3c2=O)cc1)NO`, 6.74.
`O=C(CCCCCOc1ccc(-n2[se]c3ccccc3c2=O)cc1)NO`: the pIC50 in [1] is 6.29.
In the case of `O=C(NO)c1ccc(Cn2[se]c3ccc(F)cc3c2=O)cc1`, the pIC50 in [1] was 6.75.
Turning to `O=C(NO)c1ccc(Cn2[se]c3ccccc3c2=O)cc1`, the Activity in data set [9] was 37%; in data set [10], 62%; in data set [5], “Non-Toxic”; in data set [12] it was 78%; in data set [17], “Dose-dependent effect”. Further, the outcome in data set [13], in [3], in data set [16], in [6] and in data set [18] was Active. In addition, in data set [14], the inhibition entry is “Dose-dependent effect”. The viability at 5 µM in data set [15] came out at 90%. The pIC50 is 5.89 in [11] and 7.43 in [1].

The values above are taken from ChEMBL document CHEMBL4261629 (Bioorg Med Chem, 2018).
